Measured values from ChEMBL document CHEMBL5380846, “2-Aminobenzoxazole Derivatives as Potent Inhibitors of the Sphingosine-1-Phosphate Transporter Spinster Homolog 2 (Spns2)” (J Med Chem, 2023).
The source made the active and inactive calls. The calls are words filed in the database; no cut-off is given here.

target: T1, Sphingosine-1-phosphate transporter SPNS2 (Mus musculus) (UniProt Q91VM4); test: Inhibition of mouse Spns2 expressed in Hela cells assessed as S1P release at 1 uM incubated for 18 to 20 hrs by LC-MS/MS analysis relative to control; type: cell-based; conditions: time 18-20 hrs
T1 sequence (whole entry): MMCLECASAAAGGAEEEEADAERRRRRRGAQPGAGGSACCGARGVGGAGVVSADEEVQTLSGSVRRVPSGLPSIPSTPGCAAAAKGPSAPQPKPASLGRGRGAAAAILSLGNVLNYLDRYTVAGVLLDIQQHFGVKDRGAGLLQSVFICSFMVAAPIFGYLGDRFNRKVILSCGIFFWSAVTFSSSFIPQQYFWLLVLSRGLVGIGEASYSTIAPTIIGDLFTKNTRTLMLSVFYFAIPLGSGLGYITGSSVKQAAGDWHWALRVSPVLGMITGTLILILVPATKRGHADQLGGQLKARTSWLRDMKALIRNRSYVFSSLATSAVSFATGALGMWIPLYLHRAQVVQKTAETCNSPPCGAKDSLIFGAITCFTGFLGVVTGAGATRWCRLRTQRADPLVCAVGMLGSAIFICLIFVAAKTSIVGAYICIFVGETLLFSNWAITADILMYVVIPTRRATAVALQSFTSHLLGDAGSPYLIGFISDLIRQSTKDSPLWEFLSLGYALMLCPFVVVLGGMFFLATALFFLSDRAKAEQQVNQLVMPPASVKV
How it was run: (§1)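 HeLa cells stably transfected (G418 selection) with mouse Spns2, grown to near confluence. Medium was replaced with RPMI 1640 containing 0.2% fatty acid-free BSA, 1 mM 4-deoxypyridoxine, 2 mM NaF and 0.2 mM Na3VO4. Compound was added to duplicate wells (0-2 μM) for 18–20 h. Medium S1P was measured by LC-MS/MS against d7-S1P and expressed as % inhibition versus no-inhibitor control.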

Compound	inhibition
CCCCCCCCCCc1ccc2oc(N3CCNCC3)nc2c1	18%
CCCCCCCCCCc1ccc2oc(NC[C@@H]3CCNC3)nc2c1	50%
CCCCCCCCCCc1ccc2oc(N3CC[C@H](N)C3)nc2c1	1%
CCCCCCCCCCc1ccc2oc(N(CCN)CCN)nc2c1	25%
CCCCCCCCCCc1ccc2oc(NC[C@@H]3CCCNC3)nc2c1	32%
CCCCCCCCCCc1ccc2oc(N3CC[C@@H](N)C3)nc2c1	4%
CCCCCCCCCCc1ccc2oc(N[C@@H]3CCNC3)nc2c1	47%
CCCCCCCCCCc1ccc2oc(N[C@H]3CCCNC3)nc2c1	50%
CCCCCCCCCCc1ccc2oc(NCCCCN)nc2c1	32%
CCCCCCCCCCc1ccc2oc(CCN)nc2c1	5%
CCCCCCCCCCc1ccc2oc(NCCCN)nc2c1	15%
CCCCCCCCCCc1ccc2oc(NC3CNC3)nc2c1	20%
CCCCCCCCCCc1ccc2oc(NC[C@H]3CCCN3)nc2c1	0%
CCCCCCCCCCc1ccc2oc(N(C)CCN)nc2c1	0%
CCCCCCCCCCc1ccc2oc(NCCN)nc2c1	16%
CCCCCCCCCCc1ccc2oc(NC3CCNCC3)nc2c1	54%
CCCCCCCCCCc1ccc2oc(NCC3CCNCC3)nc2c1	14%
CCCCCCCCCCc1ccc2oc(N[C@H]3CCNC3)nc2c1	75%
CCCCCCCCCCc1ccc2oc(NC[C@@H]3CCCN3)nc2c1	6%
CCCCCCCCCCc1ccc2oc(CCCCCN)nc2c1	25%
CCCCCCCCCCc1ccc2oc(NC[C@H]3CCNC3)nc2c1	87%
CCCCCCCCCCc1ccc2oc(CCCCN)nc2c1	0%
CCCCCCCCCCc1ccc2oc(N[C@@H]3CCCNC3)nc2c1	63%
CCCCCCCCCCc1ccc2oc(CCCN)nc2c1	40%
CCCCCCCCCCc1ccc2oc(NC[C@H]3CCCNC3)nc2c1	2%
CCCCCCCCCCc1ccc2oc(NCCCCCN)nc2c1	35%
CCCCCCCCCCc1ccc(-c2noc(CCCN)n2)cc1	44%

target: T1, Sphingosine-1-phosphate transporter SPNS2 (Mus musculus); test: Inhibition of mouse Spns2 expressed in Hela cells assessed as S1P release at 0.3 uM incubated for 18 to 20 hrs by LC-MS/MS analysis relative to control; type: cell-based; conditions: time 18-20 hrs; how it was run: as §1

Compound	inhibition
CCCCCCCCCc1ccc2oc(NC[C@H]3CCNC3)nc2c1	77%
CCCCCCCCCCc1ccc2[nH]c(NC[C@H]3CCNC3)nc2c1	34%
CCCCCCCCCCCCc1ccc2oc(NC[C@H]3CCNC3)nc2c1	36%
CCCCCCCCCCc1ccc2oc(NC[C@H]3CCNC3)nc2c1	56%
CCCCCCCCc1ccc2oc(NC[C@H]3CCNC3)nc2c1	42%
CCCCCCCCCCCc1ccc2oc(NC[C@H]3CCNC3)nc2c1	52%
CCCCCCCCCCc1ccc(-c2noc(CCCN)n2)cc1	30%

system: Mus musculus; test: Decrease in plasma S1P level in mouse C57BL/6j at 10 mg/kg, ip measured after 4 hrs by LC-MS/MS analysis; type: functional, organism-based; conditions: not given
How it was run: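 Female C57BL/6j mice were injected IP at 10 mg/Kg, or with vehicle (PEG400/ethanol/solutol/water). Plasma was taken 4 h post dose. S1P was quantified by LC-MS/MS after TCA precipitation with a d7-S1P internal standard and methanol extraction. Comparison was by t-test.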

Compound	Activity
CCCCCCCCCCc1ccc2oc(NC[C@H]3CCNC3)nc2c1	inactive

system: Mus musculus; test: Decrease in circulating lymphocyte count in mouse C57BL/6j blood at 10 mg/kg, ip […]; conditions: not given

Compound	Activity
CCCCCCCCCCc1ccc2oc(NC[C@H]3CCNC3)nc2c1	Active
